# According to ChEMBL document CHEMBL2396592, “Discovery of Dap-3 polymyxin analogues for the treatment of multidrug-resistant Gram-negative nosocomial infections” (J Med Chem, 2013):
# *1 amine or outer side, *2 acyl side, *3 side chain or, on linkers, in order; H or OH if unused. Where a SMILES comes first, the peptide text is derived from it. Bridges are numbered along the chain shown (N, C = ends). [ ]: non-standard residue; d: D form. The star is where a group is joined. Isonicotinoyl(2-Ph) = O=C(c1ccnc(-c2ccccc2)c1)*; Benzoyl(4-Ph) = O=C(c1ccc(-c2ccccc2)cc1)*; X18 = c1ccc(-c2cccc(N*)c2)cc1; Dab = NCC[C@H](N)C(=O)O; Dap = NC[C@H](N)C(=O)O; CO = O=C([*:1])[*:2]
# Legend:
# [1] = Cytotoxicity against human RPTEC after 24 hrs by LDH assay; format: cell-based; details: RPTEC cells, read-out: TC50
# Outline: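 Primary human renal proximal tubule epithelial cells in REGM (EGF, hydrocortisone, epinephrine, insulin, T3, transferrin, gentamycin/amphotericin-B, FBS). After 72 h of growth at 37 °C, 5% CO2, cells were exposed for 24 h to aqueous compound at 100, 67, 44, 30, 20 and 13 μM. LDH release into the supernatant was measured by kit and TC50 (μM) derived, with PMB and PMBN as controls.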
# [2] = Ratio of fAUC in ICR mouse neutropenic infection model to MIC for Pseudomonas aeruginosa assessed during measurement of 50% of maximal efficacy; format: functional
# Canis familiaris [3] = test: fAUC in beagle dog at 11 mg/kg, iv bid administered as bolus dose for 7 days measured at 1 to 7 days; format: ADME, organism-based, Canis lupus familiaris; design: dose 11 mg/kg, route intravenous; details: in vivo
# [4] = Fraction unbound in Wistar Han rat plasma; format: ADME, cell-free
# Pseudomonas aeruginosa [5] = test: Antibacterial activity against polymyxin-resistant Pseudomonas aeruginosa clinical isolates assessed as growth inhibition by broth microdilution method
# Klebsiella pneumoniae = test: Antibacterial activity against polymyxin-sensitive ESBL-positive Klebsiella pneumoniae clinical isolate 3700 assessed as growth inhibition by broth microdilution method; format: functional
# Pseudomonas aeruginosa [6] = test: Antibacterial activity against polymyxin-resistant Pseudomonas aeruginosa clinical isolate 1646 assessed as growth inhibition by broth microdilution method; format: functional
# Outline: (§1)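 Test strain PA-1646 is a P. aeruginosa isolate with a mutated PmrAB two-component system. The system is constitutively active, so the modified lipid A moiety is constantly expressed on the cell surface, giving a polymyxin-resistant phenotype.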
# [7] = Fraction unbound in beagle dog plasma; format: ADME, cell-free, Canis lupus familiaris
# Canis familiaris [8] = test: Ratio of compound fAUC in beagle dog at 11 mg/kg, iv bid for 7 days to polymyxin B fAUC in beagle dog at 6 mg/kg, iv bid for 7 days; format: ADME, organism-based, Canis lupus familiaris; details: in vivo, 168 h
# Canis familiaris [9] = test: Nephrotoxicity in beagle dog assessed as incidence of necrotic kidney lesions at 5 to 20 mg/kg, iv bid administered as bolus dose for 7 days measured at 1 to 7 days by microscopic analysis; format: toxicity, organism-based, Canis lupus familiaris; design: route intravenous; details: in vivo
# Outline: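 Male and female Beagle dogs, 5–11 kg, received IV bolus twice daily (≥6 h apart) for 7 days at 0 (0.9% saline), 5, 11 or 20 mg/kg/day. Necropsy was the day after the last dose. Kidney proximal tubules were examined microscopically for degeneration/regeneration and graded in severity. Incidence is given as animals with lesions over animals tested.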
# [10] = Ratio of fAUC in ICR mouse neutropenic infection model to MIC for Pseudomonas aeruginosa assessed during measurement of statis parameter; format: functional
# Escherichia coli = test: Antibacterial activity against polymyxin-sensitive Escherichia coli isolate 1 assessed as growth inhibition by broth microdilution method; format: functional
# Rattus norvegicus [11] = test: fAUC in Wistar Han rat at 4 mg/kg, iv bid administered as bolus dose for 7 days measured at 1 to 7 days; format: ADME, organism-based; design: dose 4 mg/kg, route intravenous; details: in vivo
# [12] = Ratio of fAUC in ICR mouse neutropenic infection model to MIC for Pseudomonas aeruginosa assessed during measurement of 1 log decrease parameter; format: functional
# Acinetobacter baumannii [13] = test: Antibacterial activity against polymyxin-sensitive Acinetobacter baumannii clinical isolate 3167 assessed as growth inhibition by broth microdilution method; format: functional
# [14] = Plasma protein binding in ICR mouse neutropenic infection model; format: ADME, cell-free; details: read-out: PPB (converted)
# Pseudomonas aeruginosa [15] = test: Bactericidal activity against polymyxin-resistant Pseudomonas aeruginosa clinical isolate 1646; format: functional; outline: as §1
# Pseudomonas aeruginosa [16] = test: Antibacterial activity against polymyxin-sensitive Pseudomonas aeruginosa 1401 assessed as growth inhibition by broth microdilution method; format: functional
# Outline: (§2)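 CLSI broth microdilution MIC against P. aeruginosa 1401 (PA01) and 1402 (UC12120), the two strains used in the mouse thigh model.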
# [17] = Ratio of fAUC in ICR mouse neutropenic infection model to MIC for Pseudomonas aeruginosa assessed during measurement of exposure index required for 80%; format: functional
# Pseudomonas aeruginosa [18] = test: Antibacterial activity against Pseudomonas aeruginosa 1402 assessed as growth inhibition by broth microdilution method; format: functional; outline: as §2
# Acinetobacter baumannii [19] = test: Antibacterial activity against polymyxin-resistant Acinetobacter baumannii clinical isolate 1649 assessed as growth inhibition by broth microdilution method; format: functional
# Canis familiaris [20] = test: fAUC in beagle dog at 5 mg/kg, iv bid administered as bolus dose for 7 days measured at 1 to 7 days; format: ADME, organism-based, Canis lupus familiaris; design: dose 5 mg/kg, route intravenous; details: in vivo
# Mus musculus = test: fAUC in ICR mouse neutropenic infection model at 12.5 to 75 mg/kg, sc; format: ADME, organism-based; design: dose 12.5-75 mg/kg, route subcutaneous; details: in vivo
# Outline: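 Infected neutropenic female ICR mice (~25 g; cyclophosphamide 150 and 100 mg/kg IP at 4 and 1 days before inoculation) received single SC doses of 12.5–75 mg/kg. Six mice per time point were sampled by cardiac puncture at eight times over 12 h, and plasma was assayed by LC-MS.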
# Canis familiaris [21] = test: fAUC in beagle dog at 20 mg/kg, iv bid administered as bolus dose for 7 days measured at 1 to 7 days; format: ADME, organism-based, Canis lupus familiaris; design: dose 20 mg/kg, route intravenous; details: in vivo
# Rattus norvegicus [22] = test: Nephrotoxicity in Wistar Han rat assessed as incidence of necrotic kidney lesions at 4 to 8 mg/kg, iv bid administered as bolus dose for 7 days measured at 1 to 7 days by microscopic analysis; format: toxicity, organism-based; design: route intravenous; details: in vivo
# Outline: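 Male Wistar Han IGS rats, 6–9 weeks old, received IV bolus twice daily (≥6 h apart) for 7 days at 0 (0.9% saline), 4 or 8 mg/kg/day. Necropsy was the day after the last dose. Kidneys were weighed and examined microscopically for proximal tubule epithelial degeneration/regeneration, graded minimal to severe. Incidence is given as animals with lesions over animals tested.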
# Rattus norvegicus [23] = test: fAUC in Wistar Han rat at 8 mg/kg, iv bid administered as bolus dose for 7 days measured at 1 to 7 days; format: ADME, organism-based; design: dose 8 mg/kg, route intravenous; details: in vivo
# Acinetobacter baumannii [24] = test: Bactericidal activity against polymyxin-resistant Acinetobacter baumannii clinical isolate 1649; format: functional
smiles,measurement,setting,value
CC(C)C[C@@H]1NC(=O)[C@@H](Cc2ccccc2)NC(=O)[C@H](CCN)NC(=O)[C@@H](NC(=O)[C@H](CN)NC(=O)[C@@H](NC(=O)[C@H](CCN)NC(=O)c2ccc(=O)n(-c3ccccc3)c2)[C@@H](C)O)CCNC(=O)[C@H]([C@@H](C)O)NC(=O)[C@H](CCN)NC(=O)[C@H](CCN)NC1=O,CC50 at 24 h,[1],> 100 µM
same,fAUC/MIC,[2],87.92
same,fAUC,Canis familiaris [3],64000 ng·h/mL
same,fraction unbound,[4],0.81
same,MIC90,Pseudomonas aeruginosa [5],8 µg/mL
same,MIC50,Klebsiella pneumoniae,0.5 µg/mL
same,MIC90,Klebsiella pneumoniae,1 µg/mL
same,MIC,Pseudomonas aeruginosa [6],4 µg/mL
same,MIC50,Pseudomonas aeruginosa [6],2 µg/mL
same,fraction unbound,[7],0.58
same,fAUC ratio,Canis familiaris [8],1.5
same,Activity,Canis familiaris [9],Toxic
same,fAUC/MIC,[10],85.26
same,MIC50,Escherichia coli,1 µg/mL
same,MIC90,Escherichia coli,2 µg/mL
same,fAUC,Rattus norvegicus [11],13000 ng·h/mL
same,fAUC/MIC,[12],109.63
same,MIC50,Acinetobacter baumannii [13],2 µg/mL
same,MIC90,Acinetobacter baumannii [13],2 µg/mL
same,fraction unbound,[14],0.54
same,MBC,Pseudomonas aeruginosa [15],8 µg/mL
same,MIC50,Pseudomonas aeruginosa [16],1 µg/mL
same,MIC90,Pseudomonas aeruginosa [16],2 µg/mL
same,fAUC/MIC,[17],157.55
same,MIC,Pseudomonas aeruginosa [18],0.5 µg/mL
same,MIC50,Acinetobacter baumannii [19],4 µg/mL
same,MIC90,Acinetobacter baumannii [19],16 µg/mL
same,fAUC,Canis familiaris [20],20000 ng·h/mL
same,fAUC,Mus musculus,7200 ng·h/mL
same,fAUC,Canis familiaris [21],114000 ng·h/mL
same,Activity,Rattus norvegicus [22],Non-toxic
same,fAUC,Rattus norvegicus [23],29000 ng·h/mL
same,MBC,Acinetobacter baumannii [24],2 µg/mL
CC(C)C[C@@H]1NC(=O)[C@@H](Cc2ccccc2)NC(=O)[C@H](CCN)NC(=O)[C@@H](NC(=O)[C@H](CN)NC(=O)[C@@H](NC(=O)[C@H](CCN)NC(=O)c2ccc(-c3ccccc3)cc2)[C@@H](C)O)CCNC(=O)[C@H]([C@@H](C)O)NC(=O)[C@H](CCN)NC(=O)[C@H](CCN)NC1=O ({Benzoyl(4-Ph)}-[Dab]T[Dap][Dab][Dab][dF]L[Dab][Dab]T; lactam 4-C),CC50 at 24 h,[1],28 µM
same,MIC,Klebsiella pneumoniae,0.25 µg/mL
same,MIC,Pseudomonas aeruginosa [6],0.5 µg/mL
same,MIC,Escherichia coli,0.25 µg/mL
same,MIC,Acinetobacter baumannii [13],0.25 µg/mL
same,MBC,Pseudomonas aeruginosa [15],1 µg/mL
same,MIC,Pseudomonas aeruginosa [16],0.5 µg/mL
same,MIC,Acinetobacter baumannii [19],1 µg/mL
same,MBC,Acinetobacter baumannii [24],1 µg/mL
CC(C)C[C@@H]1NC(=O)[C@@H](Cc2ccccc2)NC(=O)[C@H](CCN)NC(=O)[C@@H](NC(=O)[C@H](CN)NC(=O)[C@@H](NC(=O)[C@H](CCN)NC(=O)c2ccnc(-c3ccccc3)c2)[C@@H](C)O)CCNC(=O)[C@H]([C@@H](C)O)NC(=O)[C@H](CCN)NC(=O)[C@H](CCN)NC1=O ({Isonicotinoyl(2-Ph)}-[Dab]T[Dap][Dab][Dab][dF]L[Dab][Dab]T; lactam 4-C),CC50 at 24 h,[1],82 µM
same,MIC,Klebsiella pneumoniae,0.25 µg/mL
same,MIC,Pseudomonas aeruginosa [6],2 µg/mL
same,MIC,Escherichia coli,0.125 µg/mL
same,MIC,Acinetobacter baumannii [13],0.25 µg/mL
same,MBC,Pseudomonas aeruginosa [15],4 µg/mL
same,MIC,Pseudomonas aeruginosa [16],0.25 µg/mL
same,MIC,Acinetobacter baumannii [19],1 µg/mL
same,MBC,Acinetobacter baumannii [24],1 µg/mL
CC(C)C[C@@H]1NC(=O)[C@@H](Cc2ccccc2)NC(=O)[C@H](CCN)NC(=O)[C@@H](NC(=O)[C@H](CN)NC(=O)[C@@H](NC(=O)[C@H](CCN)NC(=O)Nc2cccc(-c3ccccc3)c2)[C@@H](C)O)CCNC(=O)[C@H]([C@@H](C)O)NC(=O)[C@H](CCN)NC(=O)[C@H](CCN)NC1=O ({X18-CO}-[Dab]T[Dap][Dab][Dab][dF]L[Dab][Dab]T; lactam 4-C),CC50 at 24 h,[1],15 µM
same,MIC,Klebsiella pneumoniae,0.25 µg/mL
same,MIC,Pseudomonas aeruginosa [6],1 µg/mL
same,MIC,Escherichia coli,0.25 µg/mL
same,MIC,Acinetobacter baumannii [13],0.25 µg/mL
same,MBC,Pseudomonas aeruginosa [15],1 µg/mL
same,MIC,Pseudomonas aeruginosa [16],0.5 µg/mL
same,MIC,Acinetobacter baumannii [19],4 µg/mL
same,MBC,Acinetobacter baumannii [24],4 µg/mL
CC(C)C[C@@H]1NC(=O)[C@@H](Cc2ccccc2)NC(=O)[C@H](CCN)NC(=O)[C@@H](NC(=O)[C@H](CCN)NC(=O)[C@@H](N)[C@@H](C)O)CCNC(=O)[C@H]([C@@H](C)O)NC(=O)[C@H](CCN)NC(=O)[C@H](CCN)NC1=O [POLYMYXIN B NONAPEPTIDE] (H-T[Dab][Dab][Dab][dF]L[Dab][Dab]T; lactam 3-C),CC50 at 24 h,[1],> 100 µM
same,MIC,Klebsiella pneumoniae,> 64 µg/mL
same,MIC,Pseudomonas aeruginosa [6],> 64 µg/mL
same,MIC,Escherichia coli,> 64 µg/mL
same,MIC,Acinetobacter baumannii [13],> 64 µg/mL
same,MBC,Pseudomonas aeruginosa [15],> 64 µg/mL
same,MIC,Pseudomonas aeruginosa [16],> 64 µg/mL
same,MIC,Acinetobacter baumannii [19],> 64 µg/mL
same,MBC,Acinetobacter baumannii [24],> 64 µg/mL
